We go through 15 compounds from ChEMBL document CHEMBL3779882, “The cysteine releasing pattern of some antioxidant thiazolidine-4-carboxylic acids” (Eur J Med Chem, 2016).

Holding throughout (format): physicochemical
A short description of data set [1]: Antioxidant activity assessed as DPPH free radical scavenging activity treated with 5% DMSO after 50 mins. In outline: (§1)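 Samples serially diluted from 6.75 μM to 1000 μM; BHT reference at 125–2000 μM. Sample added to 0.1 mM DPPH solution in 1:5 volume ratio. Kept in the dark at RT for 50 min, then absorbance read at 517 nm. Triplicates. Scavenging % = [1−(A_average−A_blank)/(A_control−A_blank)]×100. IC50 reported in μM as the level scavenging 50% of radical.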

Data set [2] is described as follows: Antioxidant activity assessed as DPPH free radical scavenging activity treated with methanol after 50 mins. In outline:
as §1

A short description of data set [3]: Antioxidant activity assessed as cupric ion reducing activity treated with MeOH solution measured as ratio of sample to trolox molar extinction coefficient after 20 mins by CUPRAC assay. Summed up: (§2)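 Reagents prepared separately: 10 mM CuSO4, 7.5 mM neocuproine and 1 M ammonium acetate buffer pH 7.0. Samples serially diluted from 6.75 μM to 1000 μM; Trolox reference at 10–70 μM. Each concentration run in triplicate. Incubated at 50°C for 20 min, then absorbance read at 450 nm for Cu(I)-neocuproine. TEAC = ε_sample/ε_Trolox.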

Data set [4] in a line: Antioxidant activity assessed as cupric ion reducing activity treated with 5% DMSO measured as ratio of sample to trolox molar extinction coefficient after 20 mins by CUPRAC assay. In outline:
as §2

Data set [5] in a line: Chemical stability in 5% aqueous DMSO assessed as compound remaining at 20 uM after 20 mins by HPLC analysis. Conditions: read-out: Stability.
Data set [6] can be described thus: Chemical stability in 5% aqueous DMSO assessed as compound remaining at 20 uM measured immediately post treatment by HPLC analysis. Conditions: read-out: Stability. In outline:
(§3)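 Ring opening followed by reversed-phase HPLC-DAD on a C18 column (4.6 × 250 mm). Mobile phase water:acetonitrile 30:70 at 0.5 ml/min, 25°C. Detection at 254 nm, 5 μL injections. Cysteine release tracked from the peak of the aldehyde freed by ring cleavage. Injections made right after dissolution and again after 50 min.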

The nature of data set [7]: Chemical stability in PBS buffer assessed as compound remaining at 20 uM after 20 mins by HPLC analysis. The following applies: read-out: Stability.
Data set [8] in a line: Chemical stability in 5% aqueous DMSO assessed as compound remaining at 20 uM after 50 mins by HPLC analysis. The following applies: read-out: Stability. Summed up: as §3
A short description of data set [9]: Chemical stability in PBS buffer assessed as compound remaining at 20 uM measured immediately post treatment by HPLC analysis. The following applies: read-out: Stability. In outline: as §3
Data set [10] is described as follows: Chemical stability in PBS buffer assessed as compound remaining at 20 uM after 50 mins by HPLC analysis. The following applies: read-out: Stability. In outline: as §3
Data set [11] is described as follows: Chemical stability in 0.1 M phosphoric acid at pH 2 assessed as compound remaining at 20 uM measured immediately post treatment by HPLC analysis. Conditions: read-out: Stability. In outline: as §3
Data set [12] in a line: Chemical stability in 0.1 M phosphoric acid at pH 2 assessed as compound remaining at 20 uM after 20 mins by HPLC analysis. Conditions: read-out: Stability.
Data set [13] can be described thus: Chemical stability in 0.1 M phosphoric acid at pH 2 assessed as compound remaining at 20 uM after 50 mins by HPLC analysis. Conditions: read-out: Stability. Summed up: as §3
Data set [14] can be described thus: Chemical stability in MeOH solution assessed as compound remaining at 20 uM measured immediately post treatment by HPLC analysis. Conditions: read-out: Stability. In outline:
as §3

Data set [15] is described as follows: Chemical stability in MeOH solution assessed as compound remaining at 20 uM after 20 mins by HPLC analysis.
Data set [16] is described as follows: Chemical stability in MeOH solution assessed as compound remaining at 20 uM after 50 mins by HPLC analysis. Summed up:
as §3

Structures are written as SMILES. A value given as a limit tells only on which side of the number the result lay.

In the case of `Cc1cc(C(C)(C)C)c(O)c(C(C)(C)C)c1` [BUTYLATED HYDROXYTOLUENE], the results for the IC50 result in [1] and in data set [2] were “ND(Insoluble)” and 517 µM, respectively.

On to `O=C(O)[C@@H]1CSC(c2ccc(Cl)cc2)N1` (mixture of isomers), for which the figures for the Ratio in [3] and in [4] were 1.52 and “ND(Insoluble)”, respectively. Further, in [1], the IC50 entry is “ND(Insoluble)”.

`Cc1ccccc1C1N[C@H](C(=O)O)CS1` (mixture of isomers): the figures for the Ratio in data set [3] and in data set [4] were 0.57 and 0.75, respectively. Also, the IC50 in data set [1] (read-out: IC50) was 39 µM; in [2], 46.1 µM. Further, the remaining at 20 min, 20 µM in data set [5] is 5.9%; in data set [7], 11.3%; in [12], 11.3%. Further, the remaining at 0 min, 20 µM was found to be 6.8% in data set [6], 15.2% in data set [9], 12.9% in [11] and 4% in [14]. In addition, the remaining at 50 min, 20 µM in data set [8] worked out at 5.6%; in [10], 8.9%; in [13] it was 10.1%. Moreover, the figures for the Stability in data set [15] and in [16] were 4.1% and 4.2%, respectively.

Regarding `O=C(O)[C@@H]1CSC(c2ccccc2)N1` (mixture of isomers), the Ratio in data set [3] came out at 1.54; in [4], 0.99. Moreover, the IC50 stood at 45.2 µM in [1] (read-out: IC50) and 844 µM in data set [2]. For the same compound, the remaining at 20 min, 20 µM in data set [5] was determined as 27.8%; in [7], 27.8%; in data set [12], 62.4%. For the same compound, the remaining at 0 min, 20 µM came out at 76.3% in data set [6], 78.4% in data set [9], 85% in data set [11] and 96.1% in data set [14]. For the same compound, the remaining at 50 min, 20 µM turned out to be 13.8% in data set [8], 13.8% in [10] and 49.9% in [13]. The values for the Stability in data set [15] and in data set [16] were 95.7% and 95.4%, respectively.

Turning to `O=C(O)[C@@H]1CSC(c2cccc(Cl)c2Cl)N1` (mixture of isomers), the Ratio in data set [3] turned out to be 0.93; in data set [4], 0.99. Besides, the IC50 in data set [1] (read-out: IC50) came out at 61.7 µM; in [2], 46.2 µM. Further, the remaining at 20 min, 20 µM in data set [5] was found to be 16.6%; in [7], 17.4%; in data set [12], 17.5%. For the same compound, the remaining at 0 min, 20 µM came out at 17.8% in [6], 15.3% in [9], 21.7% in data set [11] and 15.5% in data set [14]. For the same compound, the remaining at 50 min, 20 µM in data set [8] was 15.7%; in data set [10], 17.9%; in data set [13], 14.2%. In addition, the Stability in [15] was 25.2%; in [16] it was 38.2%.

Regarding `COc1ccc(C2N[C@H](C(=O)O)CS2)cc1` (mixture of isomers), the Ratio result in data set [3] and in data set [4] was “ND(Insoluble)” each time. Further, in data set [1], the IC50 result is on record as “ND(Insoluble)”.

In the case of `O=C(O)[C@@H]1CSC(c2ccccc2Br)N1` (mixture of isomers), the Ratio is listed as 0.8 in data set [3] and 1 in [4]. The concentration for half-maximal inhibition (IC50) in data set [1] (read-out: IC50) turned out to be 37.7 µM; in data set [2], 39.1 µM. In addition, the remaining at 20 min, 20 µM in [5] was found to be 16.2%; in data set [7], 16.3%; in [12], 11.5%. Also, the remaining at 0 min, 20 µM came to 19% in [6], 11.6% in [9], 14.1% in [11] and 70.5% in data set [14]. In addition, the values for the remaining at 50 min, 20 µM in [8], in data set [10] and in data set [13] were 14.3%, 18.5% and 9.5%, respectively. Moreover, the values for the Stability in [15] and in data set [16] were 74% and 75.6%, respectively.

With `N[C@@H](CS)C(=O)O` [CYSTEINE], the Ratio in [3] is reported as 0.63; in data set [4], 0.49. Moreover, the IC50 in data set [1] (read-out: IC50) turned out to be 18.4 µM; in [2], 19.2 µM.

For `COc1ccccc1C1N[C@H](C(=O)O)CS1` (mixture of isomers), the Ratio in data set [3] amounted to 0.96; in [4], 0.79. The IC50 stood at 29.5 µM in data set [1] (read-out: IC50) and 343 µM in data set [2]. The remaining at 20 min, 20 µM in data set [5] was 43.9%; in data set [7] it was 34%; in [12], 78.9%. Further, the remaining at 0 min, 20 µM in data set [6] is 82.8%; in [9] it was 82.5%; in [11], 92.9%; in data set [14], 100%. The figures for the remaining at 50 min, 20 µM in data set [8], in data set [10] and in data set [13] were 26.8%, 21% and 67.6%, respectively. For the same compound, the results for the Stability in data set [15] and in [16] were 98.6% and 97.3%, respectively.

On to `Cc1ccc(C2N[C@H](C(=O)O)CS2)cc1` (mixture of isomers), for which the Ratio in [3] is 1.22; in [4], “ND(Insoluble)”. Besides, in [1], the half-maximal inhibitory concentration (IC50) result was “ND(Insoluble)”.

Turning to `O=C(O)[C@@H]1CSC(c2ccc([N+](=O)[O-])cc2)N1` (mixture of isomers), the figures for the Ratio in [3] and in data set [4] were 0.74 and “ND(Insoluble)”, respectively. For the same compound, in data set [1], the half-inhibitory concentration (IC50) result is reported as “ND(Insoluble)”.

`O=C(O)[C@@H]1CSC(c2cccc(Cl)c2)N1` (mixture of isomers): the results for the Ratio in data set [3] and in data set [4] were 1.5 and “ND(Insoluble)”, respectively. The half-maximal inhibitory concentration (IC50) result in [1] is “ND(Insoluble)”.

In the case of `O=C(O)[C@@H]1CSC(c2cccc(F)c2F)N1` (mixture of isomers), the Ratio in data set [3] came out at 0.83; in data set [4], 0.84. Moreover, the IC50 was 46.8 µM in data set [1] (read-out: IC50) and above 1000 µM in data set [2]. Further, the remaining at 20 min, 20 µM in [5] is 50%; in data set [7] it was 69.3%; in data set [12], 64.6%. Besides, the remaining at 0 min, 20 µM in data set [6] was 83.7%; in data set [9], 92.7%; in data set [11] it was 87.3%; in data set [14] it was 100%. Further, the remaining at 50 min, 20 µM in [8] was determined as 28.7%; in data set [10], 50.1%; in data set [13] it was 43.5%. The Stability amounted to 100% in [15] and 98.8% in data set [16].

For the compound `O=C(O)[C@@H]1CSC(c2c(F)cccc2F)N1` (mixture of isomers), the Ratio in data set [3] is 0.83; in data set [4] it was 1.05. Also, the IC50 was 38.3 µM in data set [1] (read-out: IC50) and 343 µM in [2]. Besides, the values for the remaining at 20 min, 20 µM in data set [5], in data set [7] and in [12] were 39.2%, 61.1% and 72.3%, respectively. Also, the remaining at 0 min, 20 µM stood at 53.8% in data set [6], 79.4% in data set [9], 96.2% in data set [11] and 100% in data set [14]. The results for the remaining at 50 min, 20 µM in data set [8], in [10] and in [13] were 38.2%, 46.9% and 54.8%, respectively. Moreover, the Stability in data set [15] was determined as 99.4%; in data set [16] it was 98.2%.

`N#Cc1ccccc1C1N[C@H](C(=O)O)CS1` (mixture of isomers): the Ratio entry in data set [3] and in [4] was “ND(Insoluble)” in each case. In addition, the IC50 in data set [1] (read-out: IC50) and in [2] was above 1000 µM throughout.
